How the values were obtained:
Assay type in all cases: functional
[1] = tested on: Botryosphaeria berengeriana; assay: Fungicidal activity against Botryosphaeria berengeriana at 50 ug/ml by growth inhibition method; settings: read-out: GI
Procedure, shortened: (§1)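 Mycelial growth inhibition on potato dextrose agar. The panel covered Alternaria solani, Botrytis cinerea, Cercospora arachidicola, C. beticola, Colletotrichum lagenarium, Fusarium oxysporum, Gibberella zeae, Puccinia triticina, Phytophthora infestans, Physalospora piricola, Pellicularia sasakii and Rhizoctonia solani.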

Mycosphaerella arachidis = assay: Fungicidal activity against Mycosphaerella arachidis at 50 ug/ml by growth inhibition method; settings: read-out: GI; procedure, shortened: as §1
Tobacco mosaic virus [2] = assay: In vitro antiviral activity against Tobacco mosaic virus (TMV) infected tobacco leaves at 100 ug/ml
Cercospora beticola = assay: Fungicidal activity against Cercospora beticola at 50 ug/ml by growth inhibition method; settings: read-out: GI; procedure, shortened: as §1
Colletotrichum lagenaria = assay: Fungicidal activity against Colletotrichum lagenaria at 50 ug/ml by growth inhibition method; settings: read-out: GI; procedure, shortened: as §1
Thanatephorus cucumeris = assay: Fungicidal activity against Thanatephorus cucumeris at 50 ug/ml by growth inhibition method; settings: read-out: GI; procedure, shortened: as §1
Fusarium graminearum = assay: Fungicidal activity against Fusarium graminearum at 50 ug/ml by growth inhibition method; settings: read-out: GI; procedure, shortened: as §1
Rhizoctonia solani = assay: Fungicidal activity against Rhizoctonia solani at 50 ug/ml by growth inhibition method; settings: read-out: GI; procedure, shortened: as §1
Phytophthora infestans = assay: Fungicidal activity against Phytophthora infestans at 50 ug/ml by growth inhibition method; settings: read-out: GI; procedure, shortened: as §1
Tobacco mosaic virus [3] = assay: In vitro antiviral activity against Tobacco mosaic virus (TMV) infected tobacco leaves at 500 ug/ml
Puccinia triticina = assay: Fungicidal activity against Puccinia triticina at 50 ug/ml by growth inhibition method; settings: read-out: GI; procedure, shortened: as §1
Alternaria solani = assay: Fungicidal activity against Alternaria solani at 50 ug/ml by growth inhibition method; settings: read-out: GI; procedure, shortened: as §1

Compound	inhibition of growth at 50 µg/mL [1] [%]	inhibition of growth at 50 µg/mL (Mycosphaerella arachidis) [%]	inhibition at 100 µg/mL (Tobacco mosaic virus [2]) [%]	inhibition of growth at 50 µg/mL (Cercospora beticola) [%]	inhibition of growth at 50 µg/mL (Colletotrichum lagenaria) [%]	inhibition of growth at 50 µg/mL (Thanatephorus cucumeris) [%]	inhibition of growth at 50 µg/mL (Fusarium graminearum) [%]	inhibition of growth at 50 µg/mL (Rhizoctonia solani) [%]	inhibition of growth at 50 µg/mL (Phytophthora infestans) [%]	inhibition at 500 µg/mL (Tobacco mosaic virus [3]) [%]	inhibition of growth at 50 µg/mL (Puccinia triticina) [%]	inhibition of growth at 50 µg/mL (Alternaria solani) [%]
Cc1ccc(N(C(=O)c2nnsc2C)C(C(=O)NC2CCCCC2)c2ccc(Cl)cc2)cc1F (stereo not drawn)	0	18	8	13	0	0	0	22	6	14	0	0
Cc1ccc(N(C(=O)c2nnsc2C)C(C(=O)NC2CCCCC2)c2ccccc2Cl)cc1F (stereo not drawn)	0	0	16	0	0	0	45	22	25	53	0	0
Cc1ccc(N(C(=O)c2nnsc2C)C(C(=O)NC2CCCCC2)c2cccc(F)c2)cc1F (stereo not drawn)	8	27	52	25	43	11	9	2	44	30	0	50
Cc1ccc(N(C(=O)c2nnsc2C)C(C(=O)NC2CCCCC2)c2ccccc2F)cc1F (stereo not drawn)	0	55	33	25	57	0	73	59	50	58	0	63
Cc1ccc(N(C(=O)c2nnsc2C)C(C(=O)NC2CCCCC2)c2ccc(C(F)(F)F)cc2)cc1F (stereo not drawn)	0	0	27	0	14	0	9	22	0	36	0	0
Cc1ccc(N(C(=O)c2nnsc2C)C(C(=O)NC2CCCCC2)c2cccc(C(F)(F)F)c2)cc1F (stereo not drawn)	0	27	35	25	29	13	14	22	25	72	0	25
Cc1ccc(N(C(=O)c2nnsc2C)C(C(=O)NC2CCCCC2)c2ccccc2C(F)(F)F)cc1F (stereo not drawn)	0	0	31	25	14	0	0	4	25	20	0	44
Cc1ccc(C(C(=O)NC2CCCCC2)N(C(=O)c2nnsc2C)c2ccc(C)c(F)c2)cc1 (stereo not drawn)	8	27	21	25	14	15	0	2	25	53	0	0
Cc1ccc(N(C(=O)c2nnsc2C)C(C(=O)NC2CCCCC2)c2ccccc2C)cc1F (stereo not drawn)	0	0	13	25	29	0	0	22	44	35	0	38
